In brackets after ≈: the same amount, converted by molar mass.
What was measured:
Type in all cases: functional
[1] = system: Neisseria meningitidis; assay: Antibacterial activity against Beta-lactamase-negative Neisseria meningitidis assessed as percent resistant isolates by Etest method
How it was run: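 Isolates were classed resistant using breakpoints drawn from several organizations. Serogroup A reference strain OR173/87 was included for quality control.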

[2] = system: Neisseria meningitidis; assay: Antibacterial activity against Beta-lactamase-negative Neisseria meningitidis by Etest method
[3] = system: Neisseria meningitidis; assay: Antibacterial activity against Beta-lactamase-negative Neisseria meningitidis assessed as percent intermediate isolates by Etest method
How it was run: (§1)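 Serogroup A reference strain OR173/87 included for quality control. Isolates were classed susceptible, intermediate or resistant using breakpoints drawn from several organizations.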

[4] = system: Neisseria meningitidis; assay: Antibacterial activity against Beta-lactamase-negative Neisseria meningitidis assessed as percent susceptible isolates by Etest method; how it was run: as §1

| Compound | Activity [1] [%] | MIC50 [2] [µg/mL] | MIC90 [2] [µg/mL] | Activity [3] [%] | Activity [4] [%] | MIC [2] [µg/mL] |
| --- | --- | --- | --- | --- | --- | --- |
| CC1(C)S[C@@H]2[C@H](NC(=O)[C@H](N)c3ccccc3)C(=O)N2[C@H]1C(=O)O [AMPICILLIN] | 0 | 0.064 (≈ 0.183 µM) | 0.094 (≈ 0.269 µM) | 1 | 99 | – |
| CO/N=C(\C(=O)N[C@@H]1C(=O)N2C(C(=O)O)=C(CSc3nc(=O)c(O)nn3C)CS[C@H]12)c1csc(N)n1 [CEFTRIAXONE] | – | < 0.002 | < 0.002 | 0 | 100 | < 0.002 |
| CO/N=C(\C(=O)N[C@@H]1C(=O)N2C(C(=O)O)=C(COC(N)=O)CS[C@H]12)c1ccco1 [CEFUROXIME] | 0 | 0.047 (≈ 0.111 µM) | 0.094 (≈ 0.221 µM) | 1 | 99 | – |
| O=C(N[C@H](CO)[C@H](O)c1ccc([N+](=O)[O-])cc1)C(Cl)Cl [CHLORAMPHENICOL] | – | 0.75 (≈ 2.32 µM) | 1 (≈ 3.09 µM) | 0 | 100 | – |
| O=C(O)c1cn(C2CC2)c2cc(N3CCNCC3)c(F)cc2c1=O [CIPROFLOXACIN] | – | 0.004 (≈ 0.0121 µM) | 0.004 (≈ 0.0121 µM) | 0 | 100 | – |
| CC[C@H]1OC(=O)[C@H](C)[C@@H](O[C@H]2C[C@@](C)(OC)[C@@H](O)[C@H](C)O2)[C@H](C)[C@@H](O[C@@H]2O[C@H](C)C[C@H](N(C)C)[C@H]2O)[C@](C)(O)C[C@@H](C)C(=O)[C@H](C)[C@@H](O)[C@]1(C)O [ERYTHROMYCIN] | 74 | 0.75 (≈ 1.02 µM) | 1 (≈ 1.36 µM) | 0 | 26 | 0.032 (≈ 0.0436 µM) |
| CC1(C)S[C@@H]2[C@H](NC(=O)Cc3ccccc3)C(=O)N2[C@H]1C(=O)O [PENICILLIN G] | 0 | 0.047 (≈ 0.141 µM) | 0.094 (≈ 0.281 µM) | 2 | 98 | – |
| CC1(C)S[C@@H]2[C@H](NC(=O)COc3ccccc3)C(=O)N2[C@H]1C(=O)O [PENICILLIN V] | 1 | 0.19 (≈ 0.542 µM) | 0.38 (≈ 1.08 µM) | 0 | 99 | 0.016 (≈ 0.0457 µM) |
| CO[C@H]1/C=C/O[C@@]2(C)Oc3c(C)c(O)c4c(O)c(c(/C=N/N5CCN(C)CC5)c(O)c4c3C2=O)NC(=O)/C(C)=C\C=C\[C@H](C)[C@H](O)[C@@H](C)[C@@H](O)[C@@H](C)[C@H](OC(C)=O)[C@@H]1C [RIFAMPIN] | 0 | 0.064 (≈ 0.0778 µM) | 0.125 (≈ 0.152 µM) | 1 | 99 | – |
| Nc1ccc(S(=O)(=O)Nc2ncccn2)cc1 [SULFADIAZINE] | 94 | > 256 | > 256 | 6 | 0 | – |
| CN(C)[C@@H]1C(O)=C(C(N)=O)C(=O)[C@@]2(O)C(O)=C3C(=O)c4c(O)cccc4[C@@](C)(O)[C@H]3C[C@@H]12 [TETRACYCLINE] | 52 | 2 (≈ 4.5 µM) | 4 (≈ 9 µM) | 0 | 48 | – |

— ChEMBL document CHEMBL1649154, “Antibiotic susceptibility and characteristics of Neisseria meningitidis isolates from the African meningitis belt, 2000 to 2006: phenotypic and genotypic perspectives” (2009)
